The values that follow come from ChEMBL document CHEMBL4422695, “Antiangiogenic Activity of Compounds Isolated from Anarrhinum pedatum” (2019).

Active and inactive are the calls of the source. The rule behind the calls is not given here.

Assay [1] is filed under the species Danio rerio. The assay is described as follows: Antiangiogenic activity in wild type zebrafish 24 hrs post fertilization embryos assessed as reduction in blood vessel growth at 2 uM treated for 48 hrs by alkaline phosphatase assay relative to control. The class given is functional. In short, it runs like this: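 Wild-type zebrafish embryos from natural mating, raised at 28.5 °C; healthy embryos selected at 24 hpf, dechorionated, one per well in 100 μL embryo water with agent (2 μM) in DMSO 0.2% v/v, 10 per group, exposed 24–72 hpf. Ethanol-dehydrated, diethanolamine buffer (1 M, pH 9.8) washes, p-nitrophenyl phosphate 0.5 mg/mL 30 min RT, NaOH stop, OD 405 nm; percent of control, ≥3 repeats, t-test.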

Assay [2] deals with Chorioallantoic membrane. The assay is described as follows: Antiangiogenic activity in chicken fertilized egg chorioallantoic membrane assessed as appearance of less dense microvasculature at 2 uM after 48 hrs by stereomicroscopic analysis. The class given is functional, tissue-based. Particulars: Gallus gallus. The method, boiled down:
(§1)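 Fertilized chicken eggs incubated at 37 °C, positioned horizontally and rotated; 1 cm2 window opened on day 4, malformed or dead embryos excluded. Test agents at 2 μM (100 μL/egg) or retinoic acid at 3 μM, in DMSO (0.2% v/v) in Tris buffer pH 7.4; ten eggs/group. Reincubated 2 days. CAM microvasculature imaged under stereomicroscope, standardized area quantified; percent of vehicle control, three repeats, t-test.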

In assay [3] the test system is Chorioallantoic membrane. The assay is described as follows: Antiangiogenic activity in chicken fertilized egg chorioallantoic membrane at 2 uM after 48 hrs by stereomicroscopic analysis relative to control. The class given is functional, tissue-based. Conditions: Gallus gallus. The method, boiled down:
as §1

Assay [4] deals with Chorioallantoic membrane. The assay is described as follows: Antiangiogenic activity in chicken fertilized egg chorioallantoic membrane at 3 uM after 48 hrs by stereomicroscopic analysis relative to control. The class given is functional, tissue-based. Particulars: Gallus gallus. The method, boiled down: as §1
Assay [5] deals with Chorioallantoic membrane. The assay is described as follows: Antiangiogenic activity in chicken fertilized egg chorioallantoic membrane assessed as reduction in capillary formation at 3 uM after 48 hrs by stereomicroscopic analysis. The class given is functional, tissue-based. Conditions: Gallus gallus. The method, boiled down:
as §1

Consider `C/C(=C\CO)CC/C=C(\C)C(=O)O[C@@H]1[C@@H]2O[C@]2(CO)[C@H]2[C@H](O[C@@H]3O[C@H](CO)[C@@H](O)[C@H](O)[C@H]3O)OC=C[C@@]12OC(=O)/C(C)=C/CC/C(C)=C/CO`, for which the outcome in assay [1] was inactive.
For the molecule `C[C@]12O[C@H]1[C@@H](O)[C@]1(O)C=CO[C@@H](O[C@@H]3O[C@H](CO)[C@@H](O)[C@H](O)[C@H]3O)[C@@H]12` [ANTIRRHINOSIDE], the Activity is 81% in assay [1] and 29.9% in assay [3]. For the same molecule, the result in assay [2] was Active.
With `C[C@]1(O)CC[C@@H]2C(C(=O)O[C@@H]3CO[C@](O)(CO)[C@@H](O)[C@@H]3O)=CO[C@@H](O[C@@H]3O[C@H](COC(=O)C=Cc4ccc(O)cc4)[C@@H](O)[C@H](O)[C@H]3O)[C@@H]21` (mixture of isomers), in assay [1], the outcome was inactive.
Same read-out and setting: the value for `C=C[C@@](C)(O)CC/C=C(\C)C(=O)O[C@@]12C=CO[C@@H](O[C@@H]3O[C@H](CO)[C@@H](O)[C@H](O)[C@H]3O)[C@@H]1[C@@]1(C)O[C@H]1[C@H]2OC(=O)/C(C)=C/CC/C(C)=C/CO` was “inactive”; that for `C/C(=C\CO)CC/C=C(\C)C(=O)OC[C@H]1OC(O)[C@H](O)[C@@H](O)[C@@H]1O` (some centres not stated) was “inactive”.
On the same count and under the same terms, for `C/C(=C\CO)CC/C=C(\C)C(=O)O[C@@H]1[C@@H]2O[C@]2(C)[C@H]2[C@H](O[C@@H]3O[C@H](CO)[C@@H](O)[C@H](O)[C@H]3O)OC=C[C@@]12OC(=O)/C(C)=C/CC/C(C)=C/CO` the value was “inactive”.
As to `C=C[C@@](C)(O)CC/C=C(\C)C(=O)O[C@@]12C=CO[C@@H](O[C@@H]3O[C@H](CO)[C@@H](O)[C@H](O)[C@H]3O)[C@@H]1[C@@]1(CO)O[C@H]1[C@H]2OC(=O)/C(C)=C/CC/C(C)=C/CO`, in assay [1], the result was inactive. For the same molecule, in assay [2], the result was Active. In addition, the Activity in assay [3] came out at 31.4%.
The matching figures for `C[C@]12O[C@H]1[C@@H](OC(=O)/C=C/c1ccccc1)[C@]1(O)C=CO[C@@H](O[C@@H]3O[C@H](CO)[C@@H](O)[C@H](O)[C@H]3O)[C@@H]12`: “inactive”, “Active” and 23.9%.
`COc1cc2c(cc1O)CC[C@@H]1[C@@H]2CC[C@]2(C)[C@@H](O)CC[C@@H]12` [2-METHOXYESTRADIOL]: in assay [1], the Activity is 52%.
On to `C=C[C@@](C)(O)CC/C=C(\C)C(=O)O[C@@H]1O[C@H](CO)[C@@H](O)[C@H](O)[C@H]1O`, for which the Activity in assay [1] amounted to 56.98%; in assay [3], 29%. Further, the result in assay [2] was Active.
Turning to `O=C(/C=C/c1ccccc1)OC[C@H]1O[C@@H](O[C@@H]2OC=C[C@@]3(O)[C@H](O)[C@@H]4O[C@]4(CO)[C@@H]23)[C@H](O)[C@@H](O)[C@@H]1O`, in assay [1], the outcome was inactive.
Take `C/C(=C\CO[C@@H]1O[C@H](CO)[C@@H](O)[C@H](O)[C@H]1O)CC/C=C(\C)C(=O)O[C@@H]1O[C@H](CO)[C@@H](O)[C@H](O)[C@H]1O`: the outcome in assay [1] was inactive.
As for `C/C(=C\CO)CC/C=C(\C)C(=O)O[C@@H]1[C@@H]2O[C@]2(CO)[C@H]2[C@H](O[C@@H]3O[C@H](CO)[C@@H](O)[C@H](O)[C@H]3O)OC=C[C@@]12O`, the outcome in assay [1] was inactive.
Take `C/C(=C\CO)CC/C=C(\C)C(=O)O[C@@H]1[C@@H]2O[C@]2(C)[C@H]2[C@H](O[C@@H]3O[C@H](CO)[C@@H](O)[C@H](O)[C@H]3O)OC=C[C@@]12O`: the Activity in assay [1] worked out at 48.33%; in assay [3], 29.6%. Moreover, the outcome in assay [2] was Active.
As for `CC1=C(/C=C/C(C)=C/C=C/C(C)=C/C(=O)O)C(C)(C)CCC1`, the Activity in assay [4] was determined as 45%. Besides, in assay [5], the outcome was Active.
Regarding `C[C@]12O[C@H]1[C@@H](OC(=O)C=Cc1ccc(O)cc1)[C@]1(O)C=CO[C@@H](O[C@@H]3O[C@H](CO)[C@@H](O)[C@H](O)[C@H]3O)[C@@H]12` (mixture of isomers), the Activity in assay [1] stood at 77.38%.
Regarding `C=C[C@@](C)(O)CC/C=C(\C)C(=O)OC[C@H]1O[C@@H](O[C@@H]2OC=C(C(=O)O[C@@H]3CO[C@](O)(CO)[C@@H](O)[C@@H]3O)[C@H]3CC[C@](C)(O)[C@@H]23)[C@H](O)[C@@H](O)[C@@H]1O`, the results for the Activity in assay [1] and in assay [3] were 72.72% and 21.5%, respectively. In assay [2], the outcome was Active.
As for `C/C(=C\CO)CC/C=C(\C)C(=O)O[C@@H]1O[C@H](CO)[C@@H](O)[C@H](O)[C@H]1O`, in assay [1], the Activity is 79.82%.
Still for that read-out and setting: the value for `C/C(=C/CO)CC/C=C(\C)C(=O)OC[C@H]1O[C@@H](O[C@@H]2OC=C(C(=O)O[C@@H]3CO[C@](O)(CO)[C@@H](O)[C@@H]3O)[C@H]3CC[C@](C)(O)[C@@H]23)[C@H](O)[C@@H](O)[C@@H]1O` was “inactive”.
